Laboratory results taken from ChEMBL document CHEMBL1138097, “Lysine sulfonamides as novel HIV-protease inhibitors: Nepsilon-acyl aromatic alpha-amino acids” (Bioorg Med Chem Lett, 2006).

Tests used:
[1] = tested on: Human immunodeficiency virus 1; assay: Antiviral activity against HIV1 multi PI resistant strain 4596; type: functional, organism-based; settings: Human immunodeficiency virus 1, 4596
Procedure, shortened: (§1)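 EC50 values come from a whole-cell cytopathic anti-viral assay, reported as the mean of at least three experiments. For line 2, the multi-PI-resistant strain 4596 carries protease mutations 82T, 84V, 10R and 63P. For line 1, the saquinavir-resistant strain SaqR carries protease mutations 48V and 90M.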

[2] = biological target: Human immunodeficiency virus type 1 protease (Human immunodeficiency virus 1, UniProt Q72874); assay: Inhibition of HIV aspartyl protease
Procedure, shortened: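 Assayed on purified HIV protease with a fluorescence rate readout (RFU/min). IC50 was taken from a dose–response curve. Ki came from fitting initial rates (200–600 s) to a tight-binding equation that accounts for protease concentration. Values are means of at least two experiments.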

[3] = tested on: Human immunodeficiency virus 1; assay: Antiviral activity against HIV1 NL4-3 in MT4 cells; type: functional, organism-based; settings: Human immunodeficiency virus 1, NL4-3, MT4
Procedure, shortened: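 Whole-cell cytopathic assay in MT-4 cells infected with the molecular clone HIV-1 NL4-3. EC50 is the mean of at least two experiments.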

[4] = tested on: Human immunodeficiency virus 1; assay: Antiviral activity against HIV1 Saquinavir resistant strain SaqR; type: functional, organism-based; settings: Human immunodeficiency virus 1, SaqR; procedure, shortened: as §1

Structure (SMILES) | EC50 [1] | IC50 [2] | EC50 [3] | EC50 [4]
CC(C)CN([C@H](CO)CCCCNC(=O)[C@@H](NC(=O)c1ccccn1)C(c1ccccc1)c1ccccc1)S(=O)(=O)c1ccc(N)cc1 | 161 nM | 0.46 nM | 68 nM | –
CC(C)CN([C@H](CO)CCCCNC(=O)[C@@H](NC(=O)N1CCOCC1)C(c1ccccc1)c1ccccc1)S(=O)(=O)c1ccc(N)cc1 | – | 0.51 nM | 78 nM | –
COC(=O)N[C@@H](C(=O)NCCCC[C@@H](CO)N(CC(C)C)S(=O)(=O)c1ccc(N)cc1)C(c1ccccc1)c1ccccc1 | – | 13 nM | 850 nM | –
CC(C)CN([C@H](CO)CCCCNC(=O)[C@@H](NC(=O)c1ccncc1)C(c1ccccc1)c1ccccc1)S(=O)(=O)c1ccc(N)cc1 | 26 nM | 0.65 nM | 32 nM | –
Cc1ncccc1C(=O)N[C@H](C(=O)NCCCC[C@@H](CO)N(CC(C)C)S(=O)(=O)c1ccc(N)cc1)C(c1ccccc1)c1ccccc1 | 36 nM | 0.4 nM | 42 nM | –
CC(=O)N[C@H](C(=O)NCCCC[C@@H](CO)N(CC(C)C)S(=O)(=O)c1ccc(N)cc1)C(c1ccccc1)c1ccccc1 | 66 nM | 1.5 nM | 66 nM | –
CC(C)CN([C@H](CO)CCCCNC(=O)[C@@H](N)C(c1ccccc1)c1ccccc1)S(=O)(=O)c1ccc(N)cc1 | 43 nM | 0.5 nM | 44 nM | –
COc1cc(C(=O)N[C@@H](C(=O)NCCCC[C@@H](CO)N(CC(C)C)S(=O)(=O)c2ccc(N)cc2)C(c2ccccc2)c2ccccc2)ccc1O | 23 nM | 0.5 nM | 14 nM | –
CC(C)CN([C@H](CO)CCCCNC(=O)[C@@H](NC(=O)c1ncccc1O)C(c1ccccc1)c1ccccc1)S(=O)(=O)c1ccc(N)cc1 | 186 nM | 0.9 nM | 153 nM | –
CC(C)CN([C@H](CO)CCCCNC(=O)[C@@H](NC(=O)OCc1ccccn1)C(c1ccccc1)c1ccccc1)S(=O)(=O)c1ccc(N)cc1 | 18 nM | 0.12 nM | 17 nM | 14 nM
COC(=O)N[C@H](Cc1cccc2ccccc12)C(=O)NCCCC[C@@H](CO)N(CC(C)C)S(=O)(=O)c1ccc(N)cc1 | – | 1.2 nM | 120 nM | –
COC(=O)N[C@H](Cc1ccc2ccccc2c1)C(=O)NCCCC[C@@H](CO)N(CC(C)C)S(=O)(=O)c1ccc(N)cc1 | – | 1.2 nM | 258 nM | –
COC(=O)N[C@H](Cc1ccccc1-c1ccccc1)C(=O)NCCCC[C@@H](CO)N(CC(C)C)S(=O)(=O)c1ccc(N)cc1 | – | 0.521 nM | 200 nM | –
COC(=O)N[C@H](Cc1ccccc1)C(=O)NCCCC[C@@H](CO)N(CC(C)C)S(=O)(=O)c1ccc(N)cc1 | – | 12 nM | 2000 nM | –
COC(=O)N[C@@H](C(=O)NCCCC[C@@H](CO)N(CC(C)C)S(=O)(=O)c1ccc(N)cc1)c1ccccc1 | – | > 300 nM | – | –
COC(=O)N[C@H](CCc1ccccc1)C(=O)NCCCC[C@@H](CO)N(CC(C)C)S(=O)(=O)c1ccc(N)cc1 | – | 40 nM | 9000 nM | –
COC(=O)N(C)[C@H](Cc1ccccc1)C(=O)NCCCC[C@@H](CO)N(CC(C)C)S(=O)(=O)c1ccc(N)cc1 | – | 6.5 nM | 1000 nM | –
CC(C)CN([C@H](CO)CCCCNC(=O)[C@@H](NC(=O)c1cccnc1)C(c1ccccc1)c1ccccc1)S(=O)(=O)c1ccc(N)cc1 | 25 nM | 0.68 nM | 39 nM | –

Structure (SMILES) | EC50 [1] | IC50 [2] | EC50 [3] | EC50 [4]
CC(C)CN([C@H](CO)CCCCNC(=O)[C@@H](NC(=O)OCc1cccnc1)C(c1ccccc1)c1ccccc1)S(=O)(=O)c1ccc(N)cc1 | 18 nM | 0.48 nM | 18 nM | –
COC(=O)N[C@@H](C(=O)NCCCC[C@H](CO)N(CC(C)C)S(=O)(=O)c1ccc(N)cc1)C(c1ccccc1)c1ccccc1 | – | > 300 nM | > 100000 nM | –
CC(C)CN([C@H](CO)CCCCNC(=O)[C@@H](NC(=O)Cc1cccnc1)C(c1ccccc1)c1ccccc1)S(=O)(=O)c1ccc(N)cc1 | 128 nM | 0.24 nM | 194 nM | –
CC(C)CN([C@H](CO)CCCCNC(=O)[C@@H](NC(=O)c1cccc(O)c1)C(c1ccccc1)c1ccccc1)S(=O)(=O)c1ccc(N)cc1 | 30 nM | 0.4 nM | 64 nM | –
CC(C)CN([C@H](CO)CCCCNC(=O)[C@@H](NC(=O)c1ccc(O)c([N+](=O)[O-])c1)C(c1ccccc1)c1ccccc1)S(=O)(=O)c1ccc(N)cc1 | 35 nM | 0.56 nM | 55 nM | –
COC(=O)N[C@H](C(=O)NCCCC[C@H](CO)N(CC(C)C)S(=O)(=O)c1ccc(N)cc1)C(c1ccccc1)c1ccccc1 | – | 25 nM | 3000 nM | –
CC(C)CN([C@H](CO)CCCCNC(=O)[C@@H](NC(=O)C1CC1)C(c1ccccc1)c1ccccc1)S(=O)(=O)c1ccc(N)cc1 | 46 nM | 0.43 nM | 25 nM | 17 nM
CC(C)CN([C@H](CO)CCCCNC(=O)[C@@H](NC(=O)N(C)C)C(c1ccccc1)c1ccccc1)S(=O)(=O)c1ccc(N)cc1 | 56 nM | 0.44 nM | 62 nM | –
CC(C)CN([C@H](CO)CCCCNC(=O)[C@@H](NC(=O)c1cnccc1O)C(c1ccccc1)c1ccccc1)S(=O)(=O)c1ccc(N)cc1 | – | 0.5 nM | – | –
CC(C)CN([C@H](CO)CCCCNC(=O)[C@@H](NC(=O)C1CCCCC1)C(c1ccccc1)c1ccccc1)S(=O)(=O)c1ccc(N)cc1 | 186 nM | < 3.8 nM | 93 nM | –
CC(C)CN([C@H](CO)CCCCNC(=O)[C@@H](NC(=O)c1ccc[nH]1)C(c1ccccc1)c1ccccc1)S(=O)(=O)c1ccc(N)cc1 | 51 nM | 0.43 nM | 34 nM | –
CC(C)CN([C@H](CO)CCCCNC(=O)[C@@H](NC(=O)c1ccc([N+](=O)[O-])c(O)c1)C(c1ccccc1)c1ccccc1)S(=O)(=O)c1ccc(N)cc1 | 10 nM | 0.33 nM | 16 nM | –
CC(C)CN([C@H](CO)CCCCNC(=O)[C@@H](NC(=O)OCc1ccncc1)C(c1ccccc1)c1ccccc1)S(=O)(=O)c1ccc(N)cc1 | 13 nM | 0.39 nM | 20 nM | 4 nM
CC(C)CN([C@H](CO)CCCCNC(=O)[C@@H](NC(=O)c1ccccc1O)C(c1ccccc1)c1ccccc1)S(=O)(=O)c1ccc(N)cc1 | 134 nM | 0.63 nM | 64 nM | –
CC(C)CN([C@H](CO)CCCCNC(=O)[C@@H](NC(=O)c1ccc(O)cc1)C(c1ccccc1)c1ccccc1)S(=O)(=O)c1ccc(N)cc1 | 34 nM | 0.53 nM | 88 nM | –
CC(C)CN([C@H](CO)CCCCNC(=O)[C@@H](NC(=O)OC(C)(C)C)C(c1ccccc1)c1ccccc1)S(=O)(=O)c1ccc(N)cc1 | 290 nM | 0.4 nM | 41 nM | –
COC(=O)N[C@H](C(=O)NCCCC[C@@H](CO)N(CC(C)C)S(=O)(=O)c1ccc(N)cc1)C(c1ccccc1)c1ccccc1 [PPL-100] | 38 nM | 0.5 nM | – | 19 nM
